Data from ChEMBL document CHEMBL4196178, “Structure-Based Drug Design of Potent Pyrazole Derivatives against Rhinovirus Replication” (J Med Chem, 2018).
The source made the active and inactive calls. The rule behind the calls is not given here.

Tested on: rhinovirus B14
Assay: Antiviral activity against Rhinovirus B14 infected in human HeLa Rh cells assessed as reduction in viral replication at 1 uM administered at the time of infection measured after 8 hrs post infection by RT-qPCR analysis
Format: functional, organism-based
Conditions: not given
In short: (§1)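 HeLa Rh cells adhered overnight, then given 1 µM compound 2 h before, at, or 2, 4 or 6 h after RV-B14 infection. Untreated infected cells served as controls. Cells lysed at 8 h post-infection, DNases heat-inactivated at 75 °C for 15 min. Intracellular viral RNA measured by SYBR one-step qRT-PCR against a gBlock standard series, reported as genome equivalents per sample.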

Compound	Activity
Cn1cc(-c2ccc(C[C@H](O)c3ccc(-n4cccn4)cc3)c([N+](=O)[O-])c2)cn1	Active
Cn1cc(-c2ccc(C[C@H](O)c3ccc(-n4cncn4)cc3)c([N+](=O)[O-])c2)cn1	Active

Tested on: CHO-K1
Assay: Genotoxicity in CHOK1 cells assessed as increase in micronucleated cell rates at 1 to 100 uM after 3 hrs in absence of Sprague-Dawley rat S9 fraction and presence of cytokinesis blocking agent cytochalasin B by Giemsa-staining based assay
Format: toxicity, Cricetulus griseus
Conditions: chinese hamster, cho-k1, 3 h
In short: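 CHO-K1 cells were seeded at 100,000 cells/ml and pre-incubated 24 h, then exposed in duplicate to compound (1–100 μM) for 3 h at 37 °C without S9. Controls were medium, 1% DMSO and mitomycin C 0.6 µg/ml. Cells then had 21 h in 3 µg/ml cytochalasin B, followed by methanol fixation and 10% Giemsa. Micronuclei were counted in 1000 binucleated cells per well, restricted to doses with CI% decrease <55 ± 5%, and compared by χ² test.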

Compound	Activity
Cn1cc(-c2ccc(C[C@H](O)c3ccc(-n4cccn4)cc3)c([N+](=O)[O-])c2)cn1	Non-Toxic
Cn1cc(-c2ccc(C[C@H](O)c3ccc(-n4cncn4)cc3)c([N+](=O)[O-])c2)cn1	Non-Toxic

Tested on: CHO-K1
Assay: Genotoxicity in CHOK1 cells assessed as increase in micronucleated cell rates at 1 to 100 uM after 3 hrs in presence of Sprague-Dawley rat S9 fraction and cytokinesis blocking agent cytochalasin B by Giemsa-staining based assay
Format: toxicity, Cricetulus griseus
Conditions: chinese hamster, s9, 3 h
In short: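 CHO-K1 cells were seeded at 100,000 cells/ml and pre-incubated 24 h. S9 mix from Aroclor 1254-treated male Sprague-Dawley rat liver (1% S9, 0.5 mM G6P, 0.4 mM NADP) was added at 10%, and compound (1–100 μM) was given in duplicate for 3 h at 37 °C. Controls were medium, 1% DMSO and benzo-a-pyrene 5 µg/ml. Cells then had 21 h in 3 µg/ml cytochalasin B and Giemsa staining. Micronuclei were counted in 1000 binucleated cells per well at doses with CI% decrease <55 ± 5%, and compared by χ² test.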

Compound	Activity
Cn1cc(-c2ccc(C[C@H](O)c3ccc(-n4cccn4)cc3)c([N+](=O)[O-])c2)cn1	Non-Toxic
Cn1cc(-c2ccc(C[C@H](O)c3ccc(-n4cncn4)cc3)c([N+](=O)[O-])c2)cn1	Non-Toxic

Tested on: not listed separately
Assay: Selectivity index, ratio of CC50 for human HeLa Rh cells to EC50 for Rhinovirus B14 capsid infected in human HeLa Rh cells
Format: toxicity, cell-based
Conditions: read-out: Ratio CC50/EC50
In short: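 SI = CC₅₀/EC₅₀ for RV-B14 in HeLa Rh cells, both from the same 3-day 35 °C MTS CPE assay. CC₅₀ was obtained by light-microscope scoring of compound-treated uninfected cells, and EC₅₀ from MTS dose-response. Both values were derived by logarithmic interpolation and reported as median ± median absolute deviation.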

Compound	selectivity ratio
Cn1cc(-c2ccc(C[C@@H](O)c3ccc(-n4cccn4)cc3)c([N+](=O)[O-])c2)cn1	> 136
Cn1cc(-c2ccc(C[C@H](O)c3ccc(-n4cccn4)cc3)c([N+](=O)[O-])c2)cn1	> 9770
Cn1cc(-c2ccc(C[C@H](O)c3ccc(-n4cncn4)cc3)c([N+](=O)[O-])c2)cn1	> 5700

Molecular target: T1, VP1 capsid protein (Human rhinovirus sp.) (UniProt Q7T664)
T1 sequence (whole entry): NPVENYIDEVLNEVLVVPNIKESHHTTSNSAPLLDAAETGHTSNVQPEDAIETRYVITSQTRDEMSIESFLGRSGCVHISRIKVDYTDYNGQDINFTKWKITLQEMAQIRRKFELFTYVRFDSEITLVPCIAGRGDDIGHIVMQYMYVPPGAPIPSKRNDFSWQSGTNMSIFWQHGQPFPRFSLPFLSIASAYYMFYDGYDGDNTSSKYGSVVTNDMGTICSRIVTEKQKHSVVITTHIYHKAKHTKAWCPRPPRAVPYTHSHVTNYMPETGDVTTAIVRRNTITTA
Assay: Inhibition of Rhinovirus B14 capsid infected in human HeLa Rh cells assessed as reduction in viral replication at 1 uM administered 2 hrs before infection measured after 8 hrs post infection by RT-qPCR analysis
Format: cell-based
Conditions: not given
In short: as §1

Compound	inhibition
Cn1cc(-c2ccc(C[C@H](O)c3ccc(-n4cccn4)cc3)c([N+](=O)[O-])c2)cn1	Active
Cn1cc(-c2ccc(C[C@H](O)c3ccc(-n4cncn4)cc3)c([N+](=O)[O-])c2)cn1	Active

Tested on: rhinovirus B14
Assay: Antiviral activity against Rhinovirus B14 infected in human HeLa Rh cells assessed as reduction in viral replication at 1 uM administered at >= 2 hrs post infection measured after 8 hrs post infection by RT-qPCR analysis
Format: functional, organism-based
Conditions: not given
In short: as §1

Compound	Activity
Cn1cc(-c2ccc(C[C@H](O)c3ccc(-n4cccn4)cc3)c([N+](=O)[O-])c2)cn1	inactive
Cn1cc(-c2ccc(C[C@H](O)c3ccc(-n4cncn4)cc3)c([N+](=O)[O-])c2)cn1	inactive

Tested on: not listed separately
Assay: Cytotoxicity against human HeLa Rh cells assessed as reduction in cell viability after 3 days by MTS assay
Format: cell-based
Conditions: not given

Compound	CC50 at 72 h [µM]
Cn1cc(-c2ccc(C[C@@H](O)c3ccc(-n4cccn4)cc3)c([N+](=O)[O-])c2)cn1	> 342
Cn1cc(-c2ccc(C[C@H](O)c3ccc(-n4cccn4)cc3)c([N+](=O)[O-])c2)cn1	> 342
Cn1cc(-c2ccc(C[C@H](O)c3ccc(-n4cncn4)cc3)c([N+](=O)[O-])c2)cn1	> 342
